What was measured:
[1] = target: Muscarinic acetylcholine receptor M2 and M4 (Homo sapiens) (UniProt P08173+P08172); assay: Selectivity ratio of Ki for human muscarinic M4 receptor expressed in CHO-K9 cells to Ki for human muscarinic M2 receptor expressed in CHO-K9 cells; format: cell-based
In short: (§1)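 Ratio of mean Ki values. Each Ki came from an individual [3H]NMS competition experiment at the given CHO-hMxR subtype, converting IC50 to Ki by Cheng-Prusoff before averaging.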

[2] = target: T1, Muscarinic acetylcholine receptors; M2 & M3 (Homo sapiens) (UniProt P20309+P08172); assay: Selectivity ratio of Ki for human muscarinic M3 receptor expressed in CHO-K9 cells to Ki for human muscarinic M2 receptor expressed in CHO-K9 cells; format: cell-based; in short: as §1
T1 sequence (P20309 whole entry, looked up, one chain of several): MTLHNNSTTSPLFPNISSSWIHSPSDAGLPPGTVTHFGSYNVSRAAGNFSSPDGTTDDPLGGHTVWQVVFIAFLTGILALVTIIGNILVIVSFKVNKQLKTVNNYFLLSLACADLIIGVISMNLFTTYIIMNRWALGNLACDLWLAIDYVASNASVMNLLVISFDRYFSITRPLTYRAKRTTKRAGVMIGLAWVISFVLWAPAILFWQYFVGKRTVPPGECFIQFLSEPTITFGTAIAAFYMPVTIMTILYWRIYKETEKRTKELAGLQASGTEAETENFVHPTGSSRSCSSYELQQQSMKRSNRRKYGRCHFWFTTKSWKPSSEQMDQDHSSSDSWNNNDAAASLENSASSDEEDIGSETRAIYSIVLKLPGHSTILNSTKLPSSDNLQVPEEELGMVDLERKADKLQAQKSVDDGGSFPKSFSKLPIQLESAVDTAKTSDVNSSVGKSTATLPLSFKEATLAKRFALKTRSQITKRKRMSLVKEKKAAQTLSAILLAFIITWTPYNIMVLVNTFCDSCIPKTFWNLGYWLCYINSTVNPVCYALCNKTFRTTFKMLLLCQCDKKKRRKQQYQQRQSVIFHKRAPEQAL

[3] = target: Muscarinic acetylcholine receptor M3 (Homo sapiens, UniProt P20309); assay: Displacement of [3H]-NMS from human muscarinic M3 receptor expressed in CHO-K9 cells after 3 hrs by microbeta2 scintillation counting method; format: cell-based
Chain of Muscarinic acetylcholine receptor M3 (P20309 whole entry): as the sequence (P20309 whole entry, looked up, one chain of several) above
In short: (§2)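 [3H]NMS competition binding on intact CHO-hMxR cells in L15 medium with 1% BSA, 3 h at 22 ± 1 °C with gentle shaking. [3H]NMS was 0.2 nM (M1, M2, M3), 0.1 nM (M4) or 0.3 nM (M5). […] Cells were lysed in urea/acetic acid/Triton and counted by liquid scintillation. Ki from Cheng-Prusoff. Triplicates, ≥3 experiments.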

[4] = target: T2, Muscarinic acetylcholine receptor M1 (Homo sapiens, UniProt P11229); assay: Displacement of [3H]-NMS from human muscarinic M1 receptor expressed in CHO-K9 cells after 3 hrs by microbeta2 scintillation counting method; format: cell-based; in short: as §2
T2 sequence (P11229 whole entry): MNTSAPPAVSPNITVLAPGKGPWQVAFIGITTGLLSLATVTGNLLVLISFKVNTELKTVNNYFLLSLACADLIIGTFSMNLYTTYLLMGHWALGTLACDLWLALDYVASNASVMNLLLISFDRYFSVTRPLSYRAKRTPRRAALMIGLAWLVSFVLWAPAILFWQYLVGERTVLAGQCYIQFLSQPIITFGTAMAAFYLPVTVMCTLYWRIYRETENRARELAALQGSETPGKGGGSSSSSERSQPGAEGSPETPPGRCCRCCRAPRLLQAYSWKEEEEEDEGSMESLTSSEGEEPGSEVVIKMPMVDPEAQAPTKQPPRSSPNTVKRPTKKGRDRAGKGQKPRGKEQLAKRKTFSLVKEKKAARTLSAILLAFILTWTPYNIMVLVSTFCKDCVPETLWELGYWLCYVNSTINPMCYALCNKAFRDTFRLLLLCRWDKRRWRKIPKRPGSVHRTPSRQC

[5] = target: T3, Muscarinic acetylcholine receptor M4 (Homo sapiens, UniProt P08173); assay: Displacement of [3H]-NMS from human muscarinic M4 receptor expressed in CHO-K9 cells after 3 hrs by microbeta2 scintillation counting method; format: cell-based; in short: as §2
T3 sequence (P08173 whole entry): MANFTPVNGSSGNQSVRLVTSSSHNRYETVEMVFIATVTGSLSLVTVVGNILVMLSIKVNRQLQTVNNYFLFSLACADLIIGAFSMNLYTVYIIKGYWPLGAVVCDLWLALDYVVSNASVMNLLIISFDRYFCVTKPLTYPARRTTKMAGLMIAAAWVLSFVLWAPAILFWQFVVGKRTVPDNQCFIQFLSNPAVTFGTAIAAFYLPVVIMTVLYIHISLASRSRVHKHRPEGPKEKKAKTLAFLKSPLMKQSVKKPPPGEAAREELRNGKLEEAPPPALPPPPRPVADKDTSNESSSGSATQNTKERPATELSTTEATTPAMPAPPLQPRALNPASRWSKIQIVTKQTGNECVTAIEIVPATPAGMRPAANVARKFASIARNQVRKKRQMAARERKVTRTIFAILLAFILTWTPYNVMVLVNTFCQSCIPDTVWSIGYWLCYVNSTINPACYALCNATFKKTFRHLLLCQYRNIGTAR

[6] = target: T4, Muscarinic acetylcholine receptor M2 and M5 (Homo sapiens) (UniProt P08172+P08912); assay: Selectivity ratio of Ki for human muscarinic M5 receptor expressed in CHO-K9 cells to Ki for human muscarinic M2 receptor expressed in CHO-K9 cells; format: cell-based; in short: as §1
[7] = target: T5, Muscarinic acetylcholine receptor M2 (Homo sapiens, UniProt P08172); assay: Displacement of [3H]-NMS from human muscarinic M2 receptor expressed in CHO-K9 cells after 3 hrs by microbeta2 scintillation counting method; format: cell-based; in short: as §2
T5 sequence (P08172 whole entry): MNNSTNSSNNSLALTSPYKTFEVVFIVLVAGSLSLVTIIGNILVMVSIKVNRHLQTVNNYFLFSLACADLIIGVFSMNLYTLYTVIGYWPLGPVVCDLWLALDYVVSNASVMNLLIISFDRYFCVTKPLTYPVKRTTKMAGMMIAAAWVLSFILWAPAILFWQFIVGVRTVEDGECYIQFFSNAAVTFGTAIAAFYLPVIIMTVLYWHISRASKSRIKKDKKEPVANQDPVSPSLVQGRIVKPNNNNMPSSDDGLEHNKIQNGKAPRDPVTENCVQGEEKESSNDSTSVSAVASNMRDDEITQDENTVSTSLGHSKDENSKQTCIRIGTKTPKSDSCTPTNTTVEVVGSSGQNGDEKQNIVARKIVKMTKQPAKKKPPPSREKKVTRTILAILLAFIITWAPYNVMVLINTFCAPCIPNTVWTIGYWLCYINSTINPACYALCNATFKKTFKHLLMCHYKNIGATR

[8] = target: T6, Muscarinic acetylcholine receptor M5 (Homo sapiens, UniProt P08912); assay: Displacement of [3H]-NMS from human muscarinic M5 receptor expressed in CHO-K9 cells after 3 hrs by microbeta2 scintillation counting method; format: cell-based; in short: as §2
T6 sequence (P08912 whole entry): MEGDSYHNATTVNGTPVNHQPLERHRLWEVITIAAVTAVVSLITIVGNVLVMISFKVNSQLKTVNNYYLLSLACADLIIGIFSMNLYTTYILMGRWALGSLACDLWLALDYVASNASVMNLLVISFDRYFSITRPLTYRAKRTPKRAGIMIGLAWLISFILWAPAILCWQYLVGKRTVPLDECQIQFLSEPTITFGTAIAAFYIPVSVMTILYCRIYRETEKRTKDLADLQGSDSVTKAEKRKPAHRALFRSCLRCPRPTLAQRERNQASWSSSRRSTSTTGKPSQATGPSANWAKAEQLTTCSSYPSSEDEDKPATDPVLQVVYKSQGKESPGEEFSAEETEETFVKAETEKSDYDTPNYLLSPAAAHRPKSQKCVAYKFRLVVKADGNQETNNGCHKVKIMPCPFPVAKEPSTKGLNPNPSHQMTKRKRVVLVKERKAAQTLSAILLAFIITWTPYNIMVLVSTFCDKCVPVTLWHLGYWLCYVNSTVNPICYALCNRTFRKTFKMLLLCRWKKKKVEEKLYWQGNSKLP

[9] = target: Muscarinic acetylcholine receptors; M1 & M2 (Homo sapiens) (UniProt P11229+P08172); assay: Selectivity ratio of Ki for human muscarinic M1 receptor expressed in CHO-K9 cells to Ki for human muscarinic M2 receptor expressed in CHO-K9 cells; format: cell-based; in short: as §1
[10] = target: T7, Muscarinic acetylcholine receptor M2 (Homo sapiens) (UniProt P08172); assay: Antagonist activity at human muscarinic M2 receptor expressed in HEK293 cells co-expressing HA-Galphaq/i5 assessed as inhibition of carbachol-induced IP1 accumulation pre-incubated for 30 mins followed by carbachol addition and measured after 1 hr by HTRF assay; format: functional, cell-based
T7 sequence (whole entry): T5 sequence (P08172 whole entry)
In short: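 HEK-293 cells transiently cotransfected (receptor plus HA-tagged Gαqi5), detached after 1 day and seeded at 10,000 cells/well for 24 h at 37 °C. Duplicates.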

[11] = target: T1, Muscarinic acetylcholine receptors; M2 & M3 (Homo sapiens); assay: Selectivity ratio of Ki for human muscarinic M3 receptor expressed in stable CHO-K1 cells to Ki for human muscarinic M2 receptor expressed in stable CHO-K1 cells; format: cell-based
[12] = target: T4, Muscarinic acetylcholine receptor M2 and M5 (Homo sapiens); assay: Selectivity ratio of Ki for human muscarinic M5 receptor expressed in stable CHO-K1 cells to Ki for human muscarinic M2 receptor expressed in stable CHO-K1 cells; format: cell-based

SMILES	Ratio Ki [1]	Ratio Ki [2]	Ki [3] [nM]	Ki [4] [nM]	Ki [5] [nM]	Ratio Ki [6]	Ki [7] [nM]	Ki [8] [nM]	Ratio Ki [9]	inhibition [10]	Ratio Ki [11]	Ratio Ki [12]
N=C(N)NCCC[C@H](N)C(=O)NCCCCC1CCN(CC(=O)N2c3ccccc3NC(=O)c3ccccc32)CC1	9.8	260	1260	107	56.2	410	5.37	2400	18	–	–	–
CC(=O)N[C@@H](CCCCN)C(=O)N[C@@H](C)C(=O)N[C@@H](Cc1ccc(O)cc1)C(=O)NCCN1CCN(CCCCC2CCN(CC(=O)N3c4ccccc4NC(=O)c4ccccc43)CC2)CC1	8.1	240	44.7	1.26	1.26	560	0.174	95.5	8.3	–	–	–
CC(=O)N[C@@H](Cc1ccc(O)cc1)C(=O)N[C@@H](C)C(=O)N[C@@H](CCCCN)C(=O)NCCCCC1CCN(CC(=O)N2c3ccccc3NC(=O)c3ccccc32)CC1	5.9	550	5010	178	57.5	23	9.33	209	19	–	–	–
CC(=O)N[C@@H](CCC(N)=O)C(=O)N[C@@H](C)C(=O)N[C@@H](CC(C)C)C(=O)NCCN1CCN(CCCCC2CCN(CC(=O)N3c4ccccc4NC(=O)c4ccccc43)CC2)CC1	11	440	151	2.95	3.55	710	0.355	240	8.4	–	–	–
CC(=O)N[C@@H](Cc1c[nH]c2ccccc12)C(=O)N[C@@H](Cc1ccc(O)cc1)C(=O)NCCCCC1CCN(CC(=O)N2c3ccccc3NC(=O)c3ccccc32)CC1	2.8	46	1580	155	93.3	1.8	33.1	58.9	5	–	–	–
CC(=O)N[C@@H](CCCNC(=N)N)C(=O)N[C@@H](CCCCN)C(=O)NCCCCC1CCN(CC(=O)N2c3ccccc3NC(=O)c3ccccc32)CC1	17	400	5500	95.5	257	39	12	501	6.5	–	–	–
CC(=O)N[C@@H](CCCCN)C(=O)N[C@@H](Cc1ccc(O)cc1)C(=O)NCCN1CCN(CCCCC2CCN(CC(=O)N3c4ccccc4NC(=O)c4ccccc43)CC2)CC1	12	260	27.5	1.41	1.12	780	0.0794	70.8	14	–	–	–
CN1[C@@H]2CC[C@H]1C[C@@H](OC(=O)C(CO)c1ccccc1)C2 (stereo not given in full)	–	–	–	–	–	–	–	–	–	Dose-dependent effect	–	–
CC(=O)N[C@@H](CCCCN)C(=O)N[C@@H](CCCNC(=N)N)C(=O)NCCN1CCN(CCCCC2CCN(CC(=O)N3c4ccccc4NC(=O)c4ccccc43)CC2)CC1	37	800	49	1.23	2.04	1900	0.0631	112	20	–	–	–
CC(=O)N[C@@H](CCC(N)=O)C(=O)N[C@@H](CC(C)C)C(=O)NCCN1CCN(CCCCC2CCN(CC(=O)N3c4ccccc4NC(=O)c4ccccc43)CC2)CC1	5.4	270	61.7	2.4	1.2	1300	0.24	295	9.6	–	–	–
CC(=O)N[C@@H](Cc1ccc(O)cc1)C(=O)N[C@@H](CCCCN)C(=O)NCCCCC1CCN(CC(=O)N2c3ccccc3NC(=O)c3ccccc32)CC1	6.6	210	10000	87.1	295	15	46.8	708	1.8	–	–	–
CC(=O)N[C@@H](CCCCN)C(=O)N[C@@H](CCCNC(=N)N)C(=O)NCC(=O)NCCCCC1CCN(CC(=O)N2c3ccccc3NC(=O)c3ccccc32)CC1	6.9	180	646	32.4	27.5	49	4.17	200	8.2	–	–	–
CCCN(CCC)CC1CCCCN1CCNC(=O)N1c2ccccc2C(=O)Nc2cccnc21 (stereo not given)	–	–	–	–	–	–	–	–	–	–	11	89
CN1CC=C(c2nsnc2OCCCN2CCN(CCCCC3CCN(CC(=O)N4c5ccccc5NC(=O)c5ccccc54)CC3)CC2)CC1	35	180	13.2	1.45	2.57	230	0.0794	33.9	20	–	–	–
CC(=O)N[C@@H](Cc1ccc(O)cc1)C(=O)N[C@@H](CCCCN)C(=O)NCCN1CCN(CCCCC2CCN(CC(=O)N3c4ccccc4NC(=O)c4ccccc43)CC2)CC1	13	220	16.2	2.14	0.912	1900	0.0794	141	32	–	–	–
